Source: ChEMBL document CHEMBL3120102, “Structure-based design, synthesis and biological evaluation of novel anthra[1,2-d]imidazole-6,11-dione homologues as potential antitumor agents” (2013)

How the values were obtained:
M14 = assay: Cytotoxicity against human M14 cells assessed as cell growth at 10 uM after 48 hrs by SRB assay; assay type: functional; settings: M14, 48 h, read-out: Activity
Procedure, shortened: (§1)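 NCI 60-cell-line screen, first stage: compound at a single dose of […] (unit as printed) for 48 h. Cellular protein was measured by sulforhodamine B colorimetry. Growth was determined using a time-zero cell control and plates not exposed to drug.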

[1] = biological target: Telomerase reverse transcriptase (Homo sapiens) (UniProt O14746); assay: Inhibition of human tert transcriptional activity assessed as SEAP activity at 10 uM after 24 hrs by SEAP reporter assay; design: scale not given: the % may be the effect or the level left
Sequence of Telomerase reverse transcriptase (Homo sapiens) (O14746 whole entry): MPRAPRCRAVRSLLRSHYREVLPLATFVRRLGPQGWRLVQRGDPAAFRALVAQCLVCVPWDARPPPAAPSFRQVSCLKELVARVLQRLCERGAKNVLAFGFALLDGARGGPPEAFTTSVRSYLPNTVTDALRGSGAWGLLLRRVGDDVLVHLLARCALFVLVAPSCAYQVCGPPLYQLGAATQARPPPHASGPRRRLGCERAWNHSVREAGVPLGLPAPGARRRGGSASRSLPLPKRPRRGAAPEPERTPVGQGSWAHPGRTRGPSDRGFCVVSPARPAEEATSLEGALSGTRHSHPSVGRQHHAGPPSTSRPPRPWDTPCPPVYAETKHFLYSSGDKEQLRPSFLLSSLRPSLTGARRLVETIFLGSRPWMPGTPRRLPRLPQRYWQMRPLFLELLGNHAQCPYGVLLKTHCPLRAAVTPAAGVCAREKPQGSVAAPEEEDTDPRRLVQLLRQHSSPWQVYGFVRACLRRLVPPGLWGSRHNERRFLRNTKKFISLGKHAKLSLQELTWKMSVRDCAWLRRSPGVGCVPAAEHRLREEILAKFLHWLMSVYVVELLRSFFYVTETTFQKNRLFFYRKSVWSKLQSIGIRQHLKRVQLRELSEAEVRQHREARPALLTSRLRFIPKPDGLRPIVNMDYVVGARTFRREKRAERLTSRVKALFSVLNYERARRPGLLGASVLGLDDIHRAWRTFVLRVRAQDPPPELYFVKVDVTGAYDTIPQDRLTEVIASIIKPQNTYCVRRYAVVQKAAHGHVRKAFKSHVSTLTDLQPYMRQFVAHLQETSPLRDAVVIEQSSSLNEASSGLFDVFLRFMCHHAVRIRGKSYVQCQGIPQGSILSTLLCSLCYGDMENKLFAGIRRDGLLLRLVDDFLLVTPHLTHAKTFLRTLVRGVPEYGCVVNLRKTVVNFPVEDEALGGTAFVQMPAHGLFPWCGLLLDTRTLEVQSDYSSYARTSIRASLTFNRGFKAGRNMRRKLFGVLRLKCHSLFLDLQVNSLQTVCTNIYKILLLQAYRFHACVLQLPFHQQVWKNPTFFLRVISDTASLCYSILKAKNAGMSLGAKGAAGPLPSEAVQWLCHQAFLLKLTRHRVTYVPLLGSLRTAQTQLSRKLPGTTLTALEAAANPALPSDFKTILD
Procedure, shortened: (§2)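 Reporter assay for hTERT transcriptional activity using secreted alkaline phosphatase. About 2 × 10³ cells per well were grown for 24 h at 37 °C, then given fresh medium. Buffer was added to the medium: 2 M diethanolamine, 1 mM MgCl2 and 20 mM L-homoarginine. p-Nitrophenyl phosphate was added to 12 mM final. The rate of absorbance increase was read at 405 nm.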

NCI-H226 = assay: Cytotoxicity against human NCI-H226 cells assessed as cell growth at 10 uM after 48 hrs by SRB assay; assay type: functional; settings: NCI-H226, 48 h, read-out: Activity
Procedure, shortened: (§3)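 First stage of the NCI 60 human tumour cell line screen: a single dose is tested against every line. Cell growth is read as cellular protein by sulforhodamine B colorimetry after 48 h of drug exposure, with reference to a time-zero control and to untreated plates.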

OVCAR-8 = assay: Cytotoxicity against human OVCAR8 cells assessed as cell growth at 10 uM after 48 hrs by SRB assay; assay type: functional; settings: OVCAR-8, 48 h, read-out: Activity; procedure, shortened: as §3
SF-539 = assay: Cytotoxicity against human SF539 cells assessed as cell growth at 10 uM after 48 hrs by SRB assay; assay type: functional; settings: SF-539, 48 h, read-out: Activity; procedure, shortened: as §3
A549 = assay: Cytotoxicity against human A549 cells assessed as cell growth at 10 uM after 48 hrs by SRB assay; assay type: functional; settings: A549, 48 h, read-out: Activity
SK-OV-3 = assay: Cytotoxicity against human SKOV3 cells assessed as cell growth at 10 uM after 48 hrs by SRB assay; assay type: functional; settings: SK-OV-3, 48 h, read-out: Activity; procedure, shortened: as §3
SK-MEL-28 = assay: Cytotoxicity against human SK-MEL-28 cells assessed as cell growth at 10 uM after 48 hrs by SRB assay; assay type: functional; settings: SK-MEL-28, 48 h, read-out: Activity; procedure, shortened: as §3
HOP-62 = assay: Cytotoxicity against human HOP62 cells assessed as cell growth at 10 uM after 48 hrs by SRB assay; assay type: functional; settings: HOP-62, 48 h, read-out: Activity; procedure, shortened: as §1
SW-620 = assay: Cytotoxicity against human SW620 cells assessed as cell growth at 10 uM after 48 hrs by SRB assay; assay type: functional; settings: SW-620, 48 h, read-out: Activity
Procedure, shortened: (§4)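 First stage of the NCI 60 human tumour cell line screen, with each compound tested at a single dose of 10. Cellular protein measured by sulforhodamine B colorimetry after 48 h drug exposure. Growth is calculated against a time-zero cell control and against plates not exposed to drug.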

TK-10 = assay: Cytotoxicity against human TK10 cells assessed as cell growth at 10 uM after 48 hrs by SRB assay; assay type: functional; settings: TK-10, 48 h, read-out: Activity; procedure, shortened: as §4
UACC-62 = assay: Cytotoxicity against human UACC62 cells assessed as cell growth at 10 uM after 48 hrs by SRB assay; assay type: functional; settings: UACC-62, 48 h, read-out: Activity; procedure, shortened: as §4
MDA-MB-231 = assay: Cytotoxicity against human MDA-MB-231 cells assessed as cell growth at 10 uM after 48 hrs by SRB assay; assay type: functional; settings: MDA-MB-231, 48 h, read-out: Activity; procedure, shortened: as §3
NCI-H23 = assay: Cytotoxicity against human NCI-H23 cells assessed as cell growth at 10 uM after 48 hrs by SRB assay; assay type: functional; settings: NCI-H23, 48 h, read-out: Activity; procedure, shortened: as §3
NCI-H522 = assay: Cytotoxicity against human NCI-H522 cells assessed as cell growth at 10 uM after 48 hrs by SRB assay; assay type: functional; settings: NCI-H522, 48 h, read-out: Activity; procedure, shortened: as §3
SR = assay: Cytotoxicity against human SR cells assessed as cell growth at 10 uM after 48 hrs by SRB assay; assay type: functional; settings: read-out: Activity; procedure, shortened: as §4
SNB-19 = assay: Cytotoxicity against human SNB19 cells assessed as cell growth at 10 uM after 48 hrs by SRB assay; assay type: functional; settings: SNB-19, 48 h, read-out: Activity; procedure, shortened: as §4
SK-MEL-2 = assay: Cytotoxicity against human SK-MEL-2 cells assessed as cell growth at 10 uM after 48 hrs by SRB assay; assay type: functional; settings: SK-MEL-2, 48 h, read-out: Activity; procedure, shortened: as §3
[2] = Cytotoxicity against human UO31 cells assessed as cell growth at 10 uM after 48 hrs by SRB assay; assay type: functional; settings: UO-31, 48 h, read-out: Activity; procedure, shortened: as §4
U-251 = assay: Cytotoxicity against human U251 cells assessed as cell growth at 10 uM after 48 hrs by SRB assay; assay type: functional; settings: U-251, 48 h, read-out: Activity; procedure, shortened: as §4
KM12 = assay: Cytotoxicity against human KM12 cells assessed as cell growth at 10 uM after 48 hrs by SRB assay; assay type: functional; settings: KM12, 48 h, read-out: Activity
[3] = biological target: Telomerase reverse transcriptase (Homo sapiens) (UniProt O14746); assay: Inhibition of human tert transcriptional activity assessed as SEAP activity at 100 uM after 24 hrs by SEAP reporter assay; design: scale not given: the % may be the effect or the level left; procedure, shortened: as §2
MDA-MB-435 = assay: Cytotoxicity against human MDA-MB-435 cells assessed as cell growth at 10 uM after 48 hrs by SRB assay; assay type: functional; settings: MDA-MB-435, 48 h, read-out: Activity; procedure, shortened: as §3
SF-268 = assay: Cytotoxicity against human SF268 cells assessed as cell growth at 10 uM after 48 hrs by SRB assay; assay type: functional; settings: SF-268, 48 h, read-out: Activity; procedure, shortened: as §3
[4] = Cytotoxicity against human H1299 cells assessed as cell viability at 1 uM after 48 hrs by MTT assay; assay type: functional; settings: NCI-H1299, 48 h, read-out: Activity
Procedure, shortened: (§5)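 About 2×10³ H1299 cells per well were grown for 24 h at 37 °C in 5% CO2. Compound was dissolved in DMSO immediately before use, diluted in complete medium and left on cells for 48 h. MTT was then added for 4 h at 37 °C, followed by SDS/DMF lysis buffer for 16 h at 37 °C. Absorbance was read at 550 nm.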

ACHN = assay: Cytotoxicity against human ACHN cells assessed as cell growth at 10 uM after 48 hrs by SRB assay; assay type: functional; settings: read-out: Activity
NCI-H322M = assay: Cytotoxicity against human NCI-H322M cells assessed as cell growth at 10 uM after 48 hrs by SRB assay; assay type: functional; settings: read-out: Activity; procedure, shortened: as §3
[5] = Cytotoxicity against human H1299 cells assessed as cell viability at 100 uM after 48 hrs by MTT assay; assay type: functional; settings: NCI-H1299, 48 h, read-out: Activity; procedure, shortened: as §5
IGROV-1 = assay: Cytotoxicity against human IGROV1 cells assessed as cell growth at 10 uM after 48 hrs by SRB assay; assay type: functional; settings: IGROV-1, 48 h, read-out: Activity
SNB-75 = assay: Cytotoxicity against human SNB75 cells assessed as cell growth at 10 uM after 48 hrs by SRB assay; assay type: functional; settings: SNB-75, 48 h, read-out: Activity; procedure, shortened: as §4
SF-295 = assay: Cytotoxicity against human SF295 cells assessed as cell growth at 10 uM after 48 hrs by SRB assay; assay type: functional; settings: SF-295, 48 h, read-out: Activity; procedure, shortened: as §3

Compound | growth at 10 µM (M14) | Activity [1] | growth at 10 µM (NCI-H226) | growth at 10 µM (OVCAR-8) | growth at 10 µM (SF-539) | growth at 10 µM (A549) | growth at 10 µM (SK-OV-3) | growth at 10 µM (SK-MEL-28) | growth at 10 µM (HOP-62) | growth at 10 µM (SW-620) | growth at 10 µM (TK-10) | growth at 10 µM (UACC-62) | growth at 10 µM (MDA-MB-231) | growth at 10 µM (NCI-H23) | growth at 10 µM (NCI-H522) | growth at 10 µM (SR) | growth at 10 µM (SNB-19) | growth at 10 µM (SK-MEL-2) | growth at 10 µM [2] | growth at 10 µM (U-251) | also measured
CCCSc1nc2ccc3c(c2[nH]1)C(=O)c1ccccc1C3=O | 90% | 94% | 50.2% | 44.7% | 24% | 59.1% | 38.9% | 92.6% | 59.1% | 104% | 35.5% | 51.1% | 26.4% | 69.8% | 72.4% | 71% | 92% | 79.3% | 24.5% | 63% | growth at 10 µM (KM12): 55.2%; Activity [3]: 33%; growth at 10 µM (MDA-MB-435): 77.4%; growth at 10 µM (SF-268): 47.8%; viability at 1 µM [4]: 91%; growth at 10 µM (ACHN): 27.2%; growth at 10 µM (NCI-H322M): 76%; viability at 100 µM [5]: 12%; growth at 10 µM (IGROV-1): 53.7%; growth at 10 µM (SNB-75): -9.55%; growth at 10 µM (SF-295): 37.2%
O=C1c2ccccc2C(=O)c2c1ccc1[nH]c(=S)[nH]c21 | 101% | 100% | 83.7% | 140% | 91.3% | 118% | 103% | 118% | 96.7% | 97.6% | 112% | 84.2% | 108% | 113% | 96.1% | 125% | 91.3% | 134% | 97.8% | 88.8% | growth at 10 µM (KM12): 102%; Activity [3]: 31%; growth at 10 µM (MDA-MB-435): 114%; growth at 10 µM (SF-268): 90.3%; viability at 1 µM [4]: 101%; growth at 10 µM (ACHN): 96.2%; growth at 10 µM (NCI-H322M): 96.3%; viability at 100 µM [5]: 54%; growth at 10 µM (IGROV-1): 138%; growth at 10 µM (SNB-75): 101%; growth at 10 µM (SF-295): 118%
O=C1c2ccccc2C(=O)c2c1ccc1nc(SCCN3CCCC3)[nH]c21 | 70.9% | 98% | 88.1% | 49.4% | 62.2% | 35.5% | 55.6% | 100% | 73.7% | 22.8% | 36.9% | 81% | 63.5% | 66.9% | 81.5% | 20.2% | 60.5% | 107% | 21.2% | 69.1% | growth at 10 µM (KM12): 19.6%; Activity [3]: 36%; growth at 10 µM (MDA-MB-435): 66.5%; growth at 10 µM (SF-268): 42%; viability at 1 µM [4]: 90%; growth at 10 µM (ACHN): 34.6%; growth at 10 µM (NCI-H322M): 73.2%; viability at 100 µM [5]: 21%; growth at 10 µM (IGROV-1): 23.2%; growth at 10 µM (SNB-75): 81.8%; growth at 10 µM (SF-295): 76.9%
CCSc1nc2ccc3c(c2[nH]1)C(=O)c1ccccc1C3=O | 67.1% | 90% | 62.1% | 96.8% | 58.6% | 101% | 24.7% | 97.7% | 95.6% | 84.5% | 74.1% | 47.6% | 84.8% | 87.4% | 78.6% | 129% | 87.9% | 81.7% | 49.2% | 65% | growth at 10 µM (KM12): 68.3%; Activity [3]: 17%; growth at 10 µM (MDA-MB-435): 68.4%; growth at 10 µM (SF-268): 75.7%; viability at 1 µM [4]: 109%; growth at 10 µM (ACHN): 37.6%; growth at 10 µM (NCI-H322M): 33.4%; viability at 100 µM [5]: 73%; growth at 10 µM (IGROV-1): 73.4%; growth at 10 µM (SNB-75): 73.3%; growth at 10 µM (SF-295): 101%
